# Results: ChEMBL document CHEMBL1122281, “Synthesis and antifilarial activity of N-[4-[[4-alkoxy-3-[(dialkylamino)methyl]phenyl]amino]- 2-pyrimidinyl]-N'-phenylguanidines” (J Med Chem, 1983)
# How the values were obtained:
# Litomosoides carinii [1] = test: Antifilarial activity against infections of Litomosoides carinii in the Jird by oral route(dose (mg/kg) is given in parentheses); type: functional
# Summary of the method: (§1)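 L. carinii-infected jirds were dosed. Survivors were killed 55–70 days after the first dose, and the pleural and peritoneal cavities were searched for adult worms. Live worms at autopsy were scored as a percentage relative to sham-dosed controls. Adult worm reduction above 60% was the activity criterion.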
# Litomosoides carinii [2] = test: Antifilarial activity against Litomosoides carinii infections in the Jird at dose 600 mg/kg administered orally; type: functional; details: route oral; summary of the method: as §1
# Litomosoides carinii [3] = test: Antifilarial activity against Litomosoides carinii infections in the Jird at dose 400 mg/kg administered orally; type: functional; details: route oral; summary of the method: as §1
# Litomosoides carinii [4] = test: Antifilarial activity against Litomosoides carinii infections in the Jird at dose 200 mg/kg administered orally; type: functional; details: route oral; summary of the method: as §1
# Litomosoides carinii [5] = test: Antifilarial activity against Litomosoides carinii infections in the Jird at dose 100 mg/kg administered orally; type: functional; details: route oral; summary of the method: as §1
# Litomosoides carinii [6] = test: Antifilarial activity against Litomosoides carinii infections in the Jird at dose 400 mg/kg administered subcutaneously; type: functional; details: route subcutaneous; summary of the method: as §1
# Litomosoides carinii [7] = test: Antifilarial activity against Litomosoides carinii infections in the Jird at dose 25 mg/kg administered orally; type: functional; details: route oral; summary of the method: as §1
# Litomosoides carinii [8] = test: Antifilarial activity against Litomosoides carinii infections in the Jird at dose 3 mg/kg administered orally; type: functional; details: route oral; summary of the method: as §1
# [9] = Antifilarial activity against Litomosoides carinii infections in the Jird at dose 100 mg/kg administered subcutaneously; two or more animals died prematurely considered to be drug toxicity.; type: organism-based, Meriones unguiculatus; set-up: dose 100 mg/kg, route subcutaneous; details: gerbil, in vivo, sc
# Summary of the method: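 Jirds infected with Litomosoides carinii. Surviving animals killed 55–70 days after first drug dose; pleural and peritoneal cavities searched for adult worms. Live worm count at autopsy scored as percentage relative to sham-dosed controls. Activity criterion: adult worm reduction exceeding 60%.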
# Litomosoides carinii [10] = test: Antifilarial activity against Litomosoides carinii infections in the Jird at dose 200 mg/kg administered subcutaneously; type: functional; details: route subcutaneous; summary of the method: as §1
# Litomosoides carinii [11] = test: (§2) Antifilarial activity against Litomosoides carinii infections in the Jird at dose 100 mg/kg administered subcutaneously; type: functional; details: route subcutaneous; summary of the method: as §1
# Litomosoides carinii [12] = test: Antifilarial activity against Litomosoides carinii infections in the Jird at dose 50 mg/kg administered subcutaneously; type: functional; details: route subcutaneous; summary of the method: as §1
# Litomosoides carinii [13] = test: as §2; type: functional; details: route subcutaneous; summary of the method: as §1; remark: listed apart in the source
# Litomosoides carinii [14] = test: Antifilarial activity against Litomosoides carinii infections in the Jird at dose 100 mg/kg administered subcutaneously; details: route subcutaneous
# Litomosoides carinii [15] = test: Antifilarial activity against Litomosoides carinii infections in the Jird at dose 25 mg/kg administered subcutaneously; type: functional; details: route subcutaneous; summary of the method: as §1
# Litomosoides carinii [16] = test: Antifilarial activity against Litomosoides carinii infections in the Jird at dose 6.25 mg/kg administered subcutaneously; type: functional; details: route subcutaneous; summary of the method: as §1
# Litomosoides carinii [17] = test: Antifilarial activity against Litomosoides carinii infections in the Jird at dose 1.56 mg/kg administered subcutaneously; type: functional; details: route subcutaneous; summary of the method: as §1
# Litomosoides carinii [18] = test: Antifilarial activity against Litomosoides carinii infections in the Jird at dose 6 mg/kg administered subcutaneously; type: functional; details: route subcutaneous; summary of the method: as §1
compound,measurement,setting,value
Cc1ccc(C(=O)Nc2ccc(S(=O)(=O)O)c3cc(S(=O)(=O)O)cc(S(=O)(=O)O)c23)cc1NC(=O)c1cccc(NC(=O)Nc2cccc(C(=O)Nc3cc(C(=O)Nc4ccc(S(=O)(=O)O)c5cc(S(=O)(=O)O)cc(S(=O)(=O)O)c45)ccc3C)c2)c1 [SURAMIN],Reduction of live worms,Litomosoides carinii [1],98%
CCCCN(CC)CCNc1cc(C)nc(/N=C(\N)Nc2ccc(Cl)c(Cl)c2)n1,Reduction of live worms,Litomosoides carinii [2],66%
CN1CCN(Cc2cc(Nc3cc(C(F)(F)F)nc(/N=C(\N)Nc4ccc(Cl)c(Cl)c4)n3)ccc2O)CC1,Reduction of live worms,Litomosoides carinii [3],100%
same,Reduction of live worms,Litomosoides carinii [4],100%
same,Reduction of live worms,Litomosoides carinii [5],100%
same,Reduction of live worms,Litomosoides carinii [6],99%
same,Reduction of live worms,Litomosoides carinii [7],100%
same,Reduction of live worms,Litomosoides carinii [8],0%
same,Animals dead,[9],> 2
CN1CCN(Cc2cc(Nc3cc(C(F)(F)F)nc(/N=C(\N)Nc4ccc(C(F)(F)F)cc4)n3)ccc2O)CC1,Reduction of live worms,Litomosoides carinii [5],100%
same,Reduction of live worms,Litomosoides carinii [7],40%
same,Reduction of live worms,Litomosoides carinii [10],96%
same,Reduction of live worms,Litomosoides carinii [8],5%
CCN(CC)C(=O)N1CCN(C)CC1 [DIETHYLCARBAMAZINE],Reduction of live worms,Litomosoides carinii [11],100%
same,Reduction of live worms,Litomosoides carinii [12],89%
CCN(CC)Cc1cc(Nc2cc(C)nc(/N=C(\N)Nc3cc(Cl)cc(Cl)c3)n2)ccc1O,Reduction of live worms,Litomosoides carinii [11],68%
same,Animals dead,[9],> 2
same,Reduction of live worms,Litomosoides carinii [13],0%
CCOc1ccc(Nc2nc(/N=C(\N)Nc3ccc(Cl)c(Cl)c3)nc3c2CCCC3)cc1CN(CC)CC,Reduction of live worms,Litomosoides carinii [14],0%
same,Reduction of live worms,Litomosoides carinii [7],54%
same,Animals dead,[9],> 2
COC(=O)Nc1nc2cc(C(=O)c3ccccc3)ccc2[nH]1 [MEBENDAZOLE],Reduction of live worms,Litomosoides carinii [15],100%
same,Reduction of live worms,Litomosoides carinii [16],100%
same,Reduction of live worms,Litomosoides carinii [17],97%
CCNCc1cc(Nc2cc(C(F)(F)F)nc(/N=C(\N)Nc3ccc(Cl)cc3)n2)ccc1OC,Reduction of live worms,Litomosoides carinii [18],92%
same,Reduction of live worms,Litomosoides carinii [5],100%
same,Reduction of live worms,Litomosoides carinii [7],94%
same,Reduction of live worms,Litomosoides carinii [15],100%
same,Reduction of live worms,Litomosoides carinii [8],81%
same,Animals dead,[9],> 2
